Reference: ChEMBL document CHEMBL3994584, “Identification of novel fluorescent probes preventing PrPSc replication in prion diseases” (Eur J Med Chem, 2017)
The source made the active and inactive calls. The calls are words filed in the database; no cut-off is given here.

What was measured:
[1] = Cytotoxicity against mouse ScN2a cells assessed as cell viability at 1 uM after 5 days by MTT assay relative to control; type: cell-based; settings: read-out: Activity
Method in brief: (§1)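 ScN2a cells were seeded in MEM at 2.5×10^4 cells/mL and allowed to settle for 2 h. Compounds (DMSO stock, diluted in EtOH then medium) were added at 0.1, 1 and 10 μM for 5 days at 37 °C under 5% CO2. MTT (5 mg/mL) was applied for 3 h and solubilized with DMSO/2-propanol. Plates were read at 570/690 nm. Viability is given as % of untreated control, mean ± SD of three independent experiments.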

[2] = Cytotoxicity against mouse ScN2a cells assessed as cell viability at 10 uM after 5 days by MTT assay relative to control; type: cell-based; settings: read-out: Activity; method in brief: as §1
[3] = Cytotoxicity against mouse ScN2a cells assessed as cell viability at 0.1 uM after 5 days by MTT assay relative to control; type: cell-based; settings: read-out: Activity; method in brief: as §1
[4] = Cytotoxicity against mouse ScN2a cells assessed as growth inhibition at 1 uM after 5 days by MTT assay relative to control; type: cell-based; settings: read-out: GI; method in brief: as §1
Mus musculus [5] = organism: Mus musculus; test: Antiprion activity against mouse prion protein RML infected mouse ScN2a cells assessed as proteinase K-resistant PrPSc level at 0.1 uM incubated for 5 days followed by proteinase K digestion by Western blot method relative to control
Method in brief: (§2)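 RML-infected ScN2a cells were treated with 0.1, 1 and 10 μM for 5 days, with DMSO ≤0.1% final. Lysates (500 μg protein) were digested with 10 μg PK for 1 h at 37 °C, stopped with 2 mM PMSF and ultracentrifuged. Pellets were run on SDS-PAGE and immunoblotted with anti-PrP Fab W226, with ECL detection. Densitometry gave PK-resistant PrPSc over total PrP, with untreated set to 100%. Three independent experiments.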

Mus musculus [6] = organism: Mus musculus; test: Antiprion activity against mouse prion protein RML infected mouse ScN2a cells assessed as proteinase K-resistant PrPSc level at 10 uM incubated for 5 days followed by proteinase K digestion by Western blot method relative to control; method in brief: as §2
N2a = test: Effect on cellular prion protein level in mouse N2A cells up to 10 uM incubated for 5 days by Western blot method; type: functional, cell-based
Method in brief: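 Non-infected N2a cells were treated at 0.1, 1 and 10 μM for 5 days. Lysates (50 µg protein, no PK digestion) were immunoblotted with anti-PrP Fab W226. PrPC was normalized to actin, with untreated controls set to 100%. Done in triplicate.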

Mus musculus [7] = organism: Mus musculus; test: Antiprion activity against mouse prion protein RML infected mouse ScN2a cells assessed as proteinase K-resistant PrPSc level at 1 uM incubated for 5 days followed by proteinase K digestion by Western blot method relative to control; method in brief: as §2
[8] = Antiprion activity against mouse prion protein RML infected mouse ScN2a cells assessed as reduction in proteinase K-resistant PrPSc level incubated for 5 days followed by proteinase K digestion by Western blot method; settings: 120 h; method in brief: as §2

SMILES	viability at 120 h, 1 µM [1] [%]	EC50 ([8]; read-out: EC50) [µM]	EC50 ([8]; read-out: pEC50 (converted)) [µM]	other results
COC(=O)C1=CC2=NC(N/N=C/c3ccc4ccccc4n3)=C3CC=CN3C2C=C1 (stereo not drawn)	88.2	–	–	viability at 120 h, 10 µM [2]: 45.4%; viability at 120 h, 0.1 µM [3]: 92.6%; inhibition at 120 h, 1 µM [4]: > 20%
C1=CC2=NC(N/N=C/c3ccnc4ccccc34)=C3CC=CN3C2C=C1 (stereo not drawn)	88.3	–	–	Activity (Mus musculus [5]): 90%; Activity (Mus musculus [6]): 27%; Activity (N2a): inactive; viability at 120 h, 10 µM [2]: 87%; viability at 120 h, 0.1 µM [3]: 92.3%; Activity (Mus musculus [7]): 78%
FC1=CC2=NC(N/N=C/c3ccnc4ccccc34)=C3NC=CN3C2C=C1 (stereo not drawn)	92.6	–	–	Activity (Mus musculus [5]): 76%; Activity (Mus musculus [6]): 31%; Activity (N2a): inactive; viability at 120 h, 10 µM [2]: 72.9%; viability at 120 h, 0.1 µM [3]: 87.7%; Activity (Mus musculus [7]): 34%
C1=CC2=NC(N/N=C/c3ccnc4ccccc34)=C3NC=CN3C2C=C1 (stereo not drawn)	98.5	–	–	Activity (Mus musculus [5]): 178%; Activity (Mus musculus [6]): 30%; Activity (N2a): inactive; viability at 120 h, 10 µM [2]: 83.2%; viability at 120 h, 0.1 µM [3]: 94.4%; Activity (Mus musculus [7]): 131%
COc1ccc2c(C)cc(N/N=C/c3ccnc4ccccc34)nc2c1	84.8	–	–	Activity (Mus musculus [5]): 88%; Activity (Mus musculus [6]): 13%; Activity (N2a): inactive; viability at 120 h, 10 µM [2]: 83.8%; viability at 120 h, 0.1 µM [3]: 93.9%; Activity (Mus musculus [7]): 77%
CC1=CC2=NC(N/N=C/c3ccnc4ccccc34)=C3CC=CN3C2C=C1C (stereo not drawn)	98.6	–	–	Activity (Mus musculus [5]): 137%; Activity (Mus musculus [6]): 29%; Activity (N2a): inactive; viability at 120 h, 10 µM [2]: 86.5%; viability at 120 h, 0.1 µM [3]: 96.7%; Activity (Mus musculus [7]): 100%
C1=CC2=NC(N/N=C/c3ccc4ccccc4n3)=C3CC=CN3C2C=C1 (stereo not drawn)	94.8	–	–	Activity (Mus musculus [5]): 54%; Activity (Mus musculus [6]): 34%; Activity (N2a): inactive; viability at 120 h, 10 µM [2]: 90.9%; viability at 120 h, 0.1 µM [3]: 87.6%; Activity (Mus musculus [7]): 47%
O=C(Nc1nc(-c2ccc(-c3ccccc3)cc2)cs1)C1CC1	–	0.248	0.245	–
O=C(CN1CCCC1)Nc1ccc(Cc2ccc(NC(=O)CN3CCCC3)cc2)cc1	–	1.35	1.35	–
CN(CCCCNc1c2c(nc3ccccc13)CCCC2)CCCNc1c2c(nc3ccccc13)CCCC2	76.9	–	–	inhibition at 120 h, 1 µM [4]: > 20%
COc1ccc(-c2csc(Nc3ncccc3C)n2)cc1OC	–	7.29	7.24	–
Cc1cccc(Nc2nc(-c3ccncc3)cs2)n1	–	1	1	–
Cc1cccc(Nc2nc(-c3ccc(-c4ccc[n+]([O-])c4)cc3)cs2)n1	–	0.203	0.204	–
Cc1cccc(Nc2nc(-c3ccc(-c4ccc(OC(C)C)nc4)cc3)cs2)n1	–	5.86	5.89	–
c1ccc2nc(Nc3nc(-c4ccncc4)cs3)ccc2c1	–	0.31	0.309	–
COc1ccc(-c2csc(Nc3cccnc3)n2)cc1OC	–	28	28.2	–
C(=C\c1cccs1)/NNc1nc2ccccc2n2cccc12	81.9	–	–	Activity (Mus musculus [5]): 88%; Activity (Mus musculus [6]): 72%; Activity (N2a): inactive; viability at 120 h, 10 µM [2]: 80.7%; viability at 120 h, 0.1 µM [3]: 78.9%; Activity (Mus musculus [7]): 79%
COCCOc1ccc(-c2ccc(-c3csc(NC(=O)C4CC4)n3)cc2)cn1	–	0.118	0.117	–
C1=CC2C(=NC(N/N=C/c3ccnc4ccccc34)=C3CC=CN32)N=C1 (stereo not drawn)	98.6	–	–	Activity (Mus musculus [5]): 128%; Activity (Mus musculus [6]): 83%; Activity (N2a): inactive; viability at 120 h, 10 µM [2]: 75.6%; viability at 120 h, 0.1 µM [3]: 104%; Activity (Mus musculus [7]): 144%
c1ccc(-c2ccc(-c3csc(Nc4ccc5ccccc5n4)n3)s2)nc1	–	2.01	2	–
c1ccc(-c2cc(-c3csc(Nc4ccncc4)n3)on2)cc1	–	4.42	4.47	–
C(=C\c1ccco1)/NNc1nc2ccccc2n2cccc12	88.5	–	–	Activity (Mus musculus [5]): 105%; Activity (Mus musculus [6]): 35%; Activity (N2a): inactive; viability at 120 h, 10 µM [2]: 71.4%; viability at 120 h, 0.1 µM [3]: 96.8%; Activity (Mus musculus [7]): 86%

SMILES	viability at 120 h, 1 µM [1] [%]	EC50 ([8]; read-out: EC50) [µM]	EC50 ([8]; read-out: pEC50 (converted)) [µM]	other results
Cc1cccc(Nc2nc(-c3cc4ccccc4o3)cs2)n1	–	1.46	1.45	–
Cc1cccc(Nc2nc(-c3ccc(O)c(O)c3)cs2)n1	–	2.5	2.51	–
COc1ccc(-c2csc(Nc3ccc4ccccc4c3)n2)cc1OC	–	0.39	0.389	–
Cc1cccc(Nc2nc(-c3ccc(-c4ccnc(OC(C)C)c4)cc3)cs2)n1	–	2.84	2.82	–
COc1ccc(-c2csc(Nc3cccc(C)n3)n2)cc1OC	–	3.01	3.02	–
c1ccc(-c2cc(-c3csc(Nc4ccc5ccccc5n4)n3)on2)cc1	–	0.8	0.794	–
CN1CCN(c2cccc(Nc3nc(-c4ccc(-c5ccccc5)cc4)cs3)n2)CC1	–	1.18	1.17	–
COc1ccc(-c2csc(Nc3ccccn3)n2)cc1OC	–	1.22	1.23	–
CN1CCN(c2ccc(-c3ccc(-c4csc(NC(=O)C5CC5)n4)cc3)cn2)CC1	–	0.07	0.0708	–
c1ccc2c(NCCCCCCCCNc3c4c(nc5ccccc35)CCCC4)c3c(nc2c1)CCCC3	0.7	–	–	inhibition at 120 h, 1 µM [4]: > 20%
COc1ccc(-c2csc(N(C(C)=O)c3ccc4ccccc4n3)n2)cc1OC	–	0.081	0.0813	–
Cc1cccc(Nc2nc(-c3ccc(-c4ccnc(N5CCN(C)CC5)c4)cc3)cs2)n1	–	0.759	0.759	–
c1ccc2nc(Nc3nc(-c4cc5ccccc5o4)cs3)ccc2c1	–	0.92	0.912	–
Cc1ccc(Nc2nc(-c3ccccn3)cs2)nc1	–	0.86	0.851	–
COc1cc2c(cc1OC)-c1nc(Nc3ccc(C)cn3)sc1C2	–	5.59	5.62	–
Oc1ccc(-c2csc(Nc3ccccn3)n2)cc1O	–	10	10	–
COC(=O)C1=CC2=NC(N/N=C/c3ccnc4ccccc34)=C3CC=CN3C2C=C1 (stereo not drawn)	89.3	–	–	Activity (Mus musculus [5]): 104%; Activity (Mus musculus [6]): 30%; Activity (N2a): inactive; viability at 120 h, 10 µM [2]: 67.1%; viability at 120 h, 0.1 µM [3]: 72.6%; Activity (Mus musculus [7]): 131%
COc1ccc(Nc2nc(-c3cc(-c4ccccc4)no3)cs2)nc1	–	0.23	0.229	–
c1ccc(-c2cc(-c3csc(Nc4ccc(-c5cnco5)cc4)n3)on2)cc1	–	0.057	0.0575	–
Cc1ccnc(Nc2nc(-c3cc(-c4ccccc4)no3)cs2)c1	–	1.27	1.26	–
Cc1ccc(Nc2nc(-c3cccc(C#N)c3)cs2)nc1	–	2.29	2.29	–
